Source: PubChem (Sanford-Burnham Center for Chemical Genomics)
bIAP act = intestinal alkaline phosphatase (bovine) activation; purified bovine IAP, CDP-star luminescence, 30 min; active compounds read high; fold of DMSO-control signal, blank-subtracted; AID 1016; 200,000 tested, 0.17% active; activation factor at 20 µM;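 active means activation factor of 2 or more at 20 µM, a signal rise over negative controls twice the positive control's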
bIAP inhibitor = blocks bovine intestinal alkaline phosphatase activity; inhibition, % at 20 µM; purified bovine IAP, CDP-star luminescence, 30 min; 190,000 tested, under 10 active;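 active means over 50% inhibition of intestinal alkaline phosphatase at 20 µM in the single-dose screen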
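test system = bovine IAP enzyme | medium = DEA buffer 100 mM, pH 9.8, with MgCl2 1.0 mM, ZnCl2 0.02 mM | detection = luminescence | dosing = single compound dose of 20 µM, 2% DMSO final | incubation = 30 min reaction at room temperature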
mIAP block = blocks mouse intestinal alkaline phosphatase; inhibition, % at 10 µM; purified mouse IAP, CDP-Star luminescence, 30 min; 330,000 tested, 0.2% active;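 active means inhibition of at least 40% at 10 µM in the primary screen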
hIAP activ = human IAP activation; purified human IAP, CDP-Star luminescence, 30 min; active compounds read high; 1 = vehicle-only enzyme, 0 = enzyme-free background; activation factor at 10 µM; 330,000 tested, 0.16% active;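 active means activation factor of the enzyme at least 2-fold when tested at 20 µM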
Target sequence (P09923 whole entry, looked up): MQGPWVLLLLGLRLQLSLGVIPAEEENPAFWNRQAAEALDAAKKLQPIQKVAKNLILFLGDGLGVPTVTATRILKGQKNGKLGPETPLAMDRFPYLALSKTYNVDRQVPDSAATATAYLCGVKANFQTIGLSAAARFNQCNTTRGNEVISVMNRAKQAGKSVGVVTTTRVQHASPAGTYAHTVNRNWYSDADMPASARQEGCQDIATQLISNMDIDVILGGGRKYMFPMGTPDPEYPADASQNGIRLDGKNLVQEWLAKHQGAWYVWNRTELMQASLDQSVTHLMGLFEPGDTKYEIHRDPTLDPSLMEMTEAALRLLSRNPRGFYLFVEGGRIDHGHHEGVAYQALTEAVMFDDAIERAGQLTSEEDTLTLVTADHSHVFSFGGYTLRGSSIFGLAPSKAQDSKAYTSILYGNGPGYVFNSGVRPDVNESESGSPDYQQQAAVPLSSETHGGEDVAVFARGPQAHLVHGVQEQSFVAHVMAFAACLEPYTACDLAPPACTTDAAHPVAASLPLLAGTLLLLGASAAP
mIAP act = mouse IAP activation; muIAP, CDP-Star luminescence, 30 min; active compounds read high; 1 = vehicle-only enzyme signal, 0 = enzyme-free wells; activation factor at 10 µM; 330,000 tested, 0.24% active; AID 2805;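 active means activation factor of at least 2 at 20 µM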
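also added = chemiluminescent substrate CDP-Star | test system = mouse IAP enzyme | signal = chemiluminescence readout | compound = DMSO-dissolved test compounds | incubation = 30 min at room temperature | benchmarks = DMSO wells, no-enzyme wells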
hIAP inh = human IAP inhibition. 330,000 tested, 0.12% active. purified IAP, CDP-Star luminescence, 30 min. inhibition, % at 10 µM. P09923. AID 2544;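 active means inhibition reaching a set limit with compound at 10 µM in the primary screen, cut at about 35% in these data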
mIAP inh conf = mouse IAP inhibition confirmation | shares compounds with mIAP block | purified mouse IAP, CDP-Star luminescence, 30 min | inhibition, % at 10 µM | 11,000 tested, 4.7% active | AID 434971;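 active means inhibition of at least 40% at 10 µM in either of the two replicates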
Each line names hits and unclear results; the compound was inactive in the other large screens (follow-up assays come after a bar, where shown). Compounds with a hit are over-represented: about 0.77% of the library has one in this group of screens.

COc1cccc(NC(=O)Nc2ccc3c(c2)CCC3)c1	mIAP act 4.4 (no result: bIAP act, bIAP inhibitor) | mIAP inh conf inactive
Cc1cccc(N=C2NC(=O)/C(=C/C=C/c3ccco3)S2)c1	none (no result: mIAP block, hIAP activ, mIAP act, hIAP inh)
C[C@@H]1CN([C@@H](C)CO)C(=O)Cc2cc(NS(=O)(=O)c3ccccc3)ccc2O[C@H]1CN(C)S(C)(=O)=O	none (no result: bIAP act, bIAP inhibitor)
Cc1cccc(N(Cc2ccccc2)C(=O)CSC(C)C(=O)Nc2cc(C)on2)c1 (stereo unspecified)	none (no result: bIAP act, bIAP inhibitor)
Cc1csc(NC(=O)COc2ccc3c(c2)CCC3)n1	none (no result: bIAP act, bIAP inhibitor)
COc1cc(S(=O)(=O)NCc2ccncc2)ccc1Br	none (no result: bIAP act, bIAP inhibitor)
O=C1/C(=C/C=C/c2ccco2)SC(=S)N1c1ccc(O)cc1	mIAP block 80 (no result: bIAP act, bIAP inhibitor) | mIAP inh conf 77
CCOc1ccccc1OCC(=O)OCC(=O)c1c(C)[nH]c2ccccc12	none (no result: bIAP act, bIAP inhibitor)
N#CCC(=O)Nc1ccc(C(=O)NNC(=S)NC2CCCCC2)cc1	none (no result: bIAP act, bIAP inhibitor)
O=C(N/N=C/c1ccc[nH]1)c1ccc2c(c1)OCO2	mIAP block 50 | mIAP inh conf 64
COc1cc(/C=C/C(=O)CC(=O)/C=C/c2ccc(O)c(OC)c2)ccc1O	mIAP block 58 (no result: hIAP activ, hIAP inh) | mIAP inh conf 49
C[C@H]1CN([C@@H](C)CO)C(=O)c2cc(NC(=O)Nc3cccc4ccccc34)ccc2O[C@@H]1CN(C)Cc1ccc(-c2ccccc2)cc1	mIAP act 3.9 (no result: bIAP act, bIAP inhibitor) | mIAP inh conf inactive
CCCCn1c(=N)n(CC(=O)c2ccco2)c2ccccc21	none
COc1ccc(OC)c(/C=N/NC(=O)CNC(=O)c2ccc(S(=O)(=O)N3CCOCC3)cc2)c1	none
Cc1cc(/C=C2\SC(=S)NC2=O)c(C)[nH]1	mIAP block 70.4 | mIAP inh conf 87.1
Nc1nc(-c2cccs2)cs1	mIAP block 46 | mIAP inh conf 52
CC(=O)c1c(C)oc2ccc(NS(=O)(=O)c3ccc(O)c(C(=O)O)c3)cc12	none
COc1cccc(NC(=O)Nc2ccc(C)c(Cl)c2)c1	mIAP act 4.1 | mIAP inh conf inactive
Cc1ccc(S(=O)(=O)NC(=O)COc2cc(C)ccc2C(C)C)cc1	none (no result: bIAP act, bIAP inhibitor)
COc1ccccc1C(=O)C1CCCN(C(=O)c2cnn(C(C)C)c2)C1 (stereo unspecified)	none (no result: bIAP act, bIAP inhibitor)
O=C(CSc1ncn[nH]1)CSc1ncn[nH]1	mIAP block 46 | mIAP inh conf 48
C=CCn1cc(CN2CCC(C(=O)Nc3cccc(-c4cccc(F)c4)c3)CC2)c(C)n1	mIAP act 2.5 (no result: bIAP act, bIAP inhibitor) | mIAP inh conf inactive
C#CCOCCOCCOCCNc1nc(N2CCN(C(=O)CCCCCCCCCCNC(=O)Cn3cc(CCCCCN)nn3)CC2)nc(N2CCN(C(=O)CCCCCCCCCCNC(=O)Cn3cc(C[C@@H](C)O)nn3)CC2)n1	mIAP act 2.1 (no result: bIAP act, bIAP inhibitor) | mIAP inh conf inactive
S=C(NCc1cccnc1)Nc1cccc(Cl)c1	none
O=C(O)C1Nc2c(O)cccc2C2C=CCC12 (stereo unspecified)	mIAP block 74 | mIAP inh conf 86
O=C(O)c1cc(S(=O)(=O)Nc2ccc3oc(=O)sc3c2)ccc1O	mIAP block 65 | mIAP inh conf 72
CCCSc1nnc(NC(=O)CSc2sc3c(O)cc(=O)[nH]c3c2C#N)s1	none (no result: bIAP act, bIAP inhibitor)
Cn1cc(C(=O)Nc2ccc(Cl)cc2)c(C(F)(F)F)n1	none
